Experimental data reported in ChEMBL document CHEMBL4513216, “Probing the Open Global Health Chemical Diversity Library for Multistage-Active Starting Points for Next-Generation Antimalarials” (ACS Infect Dis, 2020).

assay: Toxicity liver stage against HepG2, at 10uM; type: cell-based; parameters: test concentration 10 uM, cell line HepG2-A16-CD81EGFP; conditions: human, HepG2-A16-CD81EGFP cells; read-out: INHIBITION
How it was run: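 Uninfected HepG2-A16-CD81EGFP cells, 3 × 10^3 per well, 1536-well, plated on prespotted compound at 10 μM final, parasite-free screening media added to match infected plates; puromycin 10 μM positive, DMSO 0.5% negative; run in parallel with 48 h PbLuc assay at 37 °C, 5% CO2; viability by CellTiter-Glo luminescence, normalized to controls.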

Compound | cytotoxicity at 10 µM
CN(C)CC1(O)CCCN(Cc2cnc(-c3ccco3)nc2)CC1 (stereo unspecified) | -8.58%
Cc1cccc(NC(=O)N2CCOCC(CN(C)C)C2)c1C (stereo unspecified) | 14.7%
Cc1ccc(F)cc1-n1c(COC(C)C)n[nH]c1=O | 4.72%
CSc1ccc(C(=O)C2CCCN(C(=O)CCn3cnnn3)C2)cc1 (stereo unspecified) | 6.03%
OC1CCN(CCNc2ncc3c(n2)CCN3c2ccccc2)CC1 | 5.84%
COc1ccc(CCCC(=O)N2C[C@H](C3CC3)[C@@H](N(C)C)C2)cc1 | 0.624%
C=C(C)COc1ccc(C(=O)NCC2CC(CC)=NO2)cc1 (stereo unspecified) | -48.2%
COc1ccccc1OC1CCN(Cc2cccnc2)CC1 | -1.7%
Cc1cc(C)c2c(C(=O)N(C)C)cc(-c3cnc(N)nc3)nc2c1 | -8.87%
CN1CCC(N(C)C[C@H]2CC[C@@H](Cc3ccc4occc4c3)O2)CC1 | -9.27%
COc1cc(NC2CCS(=O)(=O)CC2)ncn1 | -3.71%
COc1ncc(CN(C)C(C)c2cccnc2)cn1 (stereo unspecified) | 13%
C[C@@H]1CN(Cc2nc(C(N)=O)no2)CC[C@@]1(O)C1CC1 | -50.3%
CC(C)=CCN1CCc2onc(-c3ccc(F)c(F)c3)c2C1 | 5.67%
CN(Cc1csc(-c2cccs2)n1)Cc1ncccc1C(=O)O | -11.5%
CCc1cnc(C)nc1NCC(O)CN1CCCCCC1 (stereo unspecified) | 3.26%
Cn1ccnc1SCCNC1CCN(c2ncccn2)CC1 | -7.63%
CCc1cc(NCCc2cc(F)cc(F)c2)n2nccc2n1 | 19.5%
CN(C(=O)c1ccc(C2CCCO2)s1)C1CCS(=O)(=O)CC1 (stereo unspecified) | 1.72%

Compound | cytotoxicity at 10 µM
Cc1ccc(CN2CCN(Cc3ccc4nonc4c3)CC2=O)cc1 | -1.9%
C[C@@H]1CN(Cc2nnc(-c3cccnc3)o2)CC[C@]1(C)O | 10.1%
O=C(Cc1ccccn1)N1CCc2nc(-c3cnccn3)nc(O)c2C1 | 2.83%
CN(Cc1noc(C2CC2)n1)C1CCCN(c2cccnn2)C1 (stereo unspecified) | -2.66%
CCn1cc(CN2CCCN(C(=O)CCSC)CC2)cn1 | -1.11%
CCc1c(C(=O)N2CCCC(N(C)C)C2)cnn1C(C)(C)C (stereo unspecified) | -0.088%
CCOCCCn1c(NC(=O)c2cc(C)no2)nc2ccccc21 | -5.69%
Cc1cc(C2CCCN2Cc2ccc(S(=O)(=O)N(C)C)o2)on1 (stereo unspecified) | -4.11%
Cc1nn(C)c(N(C)C)c1CNCCCN(C(C)C)S(C)(=O)=O | 1.07%
CN(C)c1cc2c(nn1)CCN(C(=O)Cc1ccc3c(c1)CCC3)C2 | -5.98%
Cc1nc(C2CCCN2Cc2ccn(C)c(=O)c2)no1 (stereo unspecified) | -12.9%
Cn1cnc2c1CCN(Cc1csc(-c3ccco3)n1)C2 | -17.4%
Cc1ccc(O)c(C(=O)N2CCCC(NC(=O)C(C)C)C2)c1 (stereo unspecified) | -0.988%
Cc1cnn(CC2CCCN2C(=O)c2ccccc2-n2cccn2)c1 (stereo unspecified) | -4.16%
COc1ccc(-c2nnc(CNCCn3cc(C)cn3)o2)cc1 | 1.32%
Cc1cc(C)n(CC2CN(Cc3noc(C)n3)CCO2)n1 (stereo unspecified) | 0.305%
CCCS(=O)(=O)NC1CCN(c2nnc(C)c(C)c2C#N)CC1 | 3.28%
Cc1noc(C(C)C)c1C(=O)NCc1cccc(N(C)C)c1 | -1.91%
CN(C)c1cc(CNC(=O)Nc2ccc(S(C)(=O)=O)nc2)ccn1 | 0.71%

Compound | cytotoxicity at 10 µM
CC(C)(C)n1cc(C(=O)N2CCCN(Cc3cccs3)CC2)cn1 | -5.95%
CNc1nc(CNC(=O)Nc2ccccc2SC)cs1 | -7.95%
O=C(CCCc1ncc(-c2ccccc2)o1)N1CCN(CCO)CC1 | -4.69%
OC(COc1ccccc1)CN1CCc2c(ncn2C2CC2)C1 (stereo unspecified) | 2.48%
Cc1cc(C)n(CC2CCCCN2C(=O)c2ccc3nncn3c2)n1 (stereo unspecified) | 0.168%
CC(=O)N1CCN(C(=O)C(C)n2cncn2)CC1 (stereo unspecified) | 1.64%
CCc1n[nH]c(C2CN(C(=O)c3ccsc3)CCO2)n1 (stereo unspecified) | 2.24%
CCn1nc(C)cc1C(=O)Nc1cc(F)ccc1OCC1CCCO1 (stereo unspecified) | 2.89%
Cc1ccnn1CCC(=O)N1CCCC1c1cc2cccnc2[nH]1 (stereo unspecified) | 9.17%
Cc1occc1C(=O)N1Cc2nccn2CC(CN2CCOCC2)C1 (stereo unspecified) | -117%
O=C(NCc1ccco1)[C@@H]1CC[C@@H]2[C@@H](CCN2Cc2ccc(F)cc2)O1 | -0.748%
O=C(C1CCC1)N1C[C@@H]2CCN(c3cccnc3)C[C@@H]2C1 | -2.13%
CNC(=O)[C@@H](c1ccccc1OC)N1CCC[C@H]1C(=O)NCCN(C)C | -5.12%
CC(=O)N1CC(=O)N(c2cnn(C)c2)CC12CCN(Cc1cccs1)C2 (stereo unspecified) | 2.26%
CCN1CCn2c(C)cnc2C12CCN(C(=O)NC)CC2 | 0.906%
CS(=O)(=O)N[C@@H]1CN(Cc2ccco2)C[C@@H]2CCCO[C@@H]21 | 6.15%
CO[C@@H]1CCN(Cc2cnn(C)c2)[C@@H]2CN(Cc3cccnc3)C[C@@H]21 | 8.47%
O=C(Nc1ccccc1)[C@H]1C[C@H]2CN(S(=O)(=O)c3ccccc3)C[C@@H]1O2 | 5.8%
